Like-named read-outs stand apart in the source and are kept apart here.
Legend:
FAK [1] = biological target: T1, FAK (Homo sapiens, UniProt Q05397); test: Western blot of FAK-Tyr-397 phosphorylation in suspended Caco-2 cells; type: cell-based
In short: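 Caco-2 cells held in suspension on plates pre-coated with 1% heat-inactivated BSA to avoid adhesion-driven FAK activation. Treated with compound (100 pM–1000 nM) or H2O for 1 h at 37 °C, then lysed. Lysates resolved by 10% SDS-PAGE on nitrocellulose, probed for pTyr-397 FAK with total FAK as loading control. Read-out: pTyr-397/FAK fold change; n = 4–8.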

Caco-2 cells = conditions: in vitro; ref Wang et al., 2019b; cited from earlier work
FAK [2] = biological target: T1, FAK; conditions: 10 nM, suspended Caco-2 cells; ref Wang et al., 2019b; cited from earlier work

T1 sequence (Q05397 whole entry): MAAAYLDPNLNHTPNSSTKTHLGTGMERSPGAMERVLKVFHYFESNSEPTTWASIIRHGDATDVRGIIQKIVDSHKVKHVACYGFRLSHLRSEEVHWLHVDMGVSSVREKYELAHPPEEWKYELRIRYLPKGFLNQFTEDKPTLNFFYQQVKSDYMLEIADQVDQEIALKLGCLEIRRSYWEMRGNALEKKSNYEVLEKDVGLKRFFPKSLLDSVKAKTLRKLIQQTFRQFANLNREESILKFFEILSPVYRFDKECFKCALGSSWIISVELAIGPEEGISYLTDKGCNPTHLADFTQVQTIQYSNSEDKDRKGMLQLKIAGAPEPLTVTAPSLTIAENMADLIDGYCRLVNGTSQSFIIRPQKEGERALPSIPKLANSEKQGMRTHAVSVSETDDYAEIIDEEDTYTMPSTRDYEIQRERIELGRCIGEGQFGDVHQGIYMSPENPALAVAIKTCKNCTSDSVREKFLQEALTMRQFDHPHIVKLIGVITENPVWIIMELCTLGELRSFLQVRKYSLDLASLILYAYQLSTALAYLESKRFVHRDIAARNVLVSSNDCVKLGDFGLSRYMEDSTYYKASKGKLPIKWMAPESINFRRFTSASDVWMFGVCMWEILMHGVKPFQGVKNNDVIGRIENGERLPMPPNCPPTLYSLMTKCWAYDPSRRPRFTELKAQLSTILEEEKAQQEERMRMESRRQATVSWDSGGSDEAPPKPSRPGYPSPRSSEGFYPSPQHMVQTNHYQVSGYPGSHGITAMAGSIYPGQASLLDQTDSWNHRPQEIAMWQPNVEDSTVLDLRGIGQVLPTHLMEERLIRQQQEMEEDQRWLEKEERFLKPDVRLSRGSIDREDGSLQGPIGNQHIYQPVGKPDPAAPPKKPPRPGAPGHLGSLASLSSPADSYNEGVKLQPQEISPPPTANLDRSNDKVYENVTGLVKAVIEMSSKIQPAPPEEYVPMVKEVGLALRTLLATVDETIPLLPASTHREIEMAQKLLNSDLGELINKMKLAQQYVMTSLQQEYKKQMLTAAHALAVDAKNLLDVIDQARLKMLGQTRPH

| FAK activation (FAK [1]; 10–1000 nM) | FAK activation (positive control) (FAK [1]; 100 nM, Caco-2 cells) | Structure (SMILES) | lowest concentration stimulating Caco-2 cell monolayer wound closure (Caco-2 cells) [nM] | FAK activation (FAK [2]) [%] |
| --- | --- | --- | --- | --- |
| did not activate FAK | – | CN(C)C(CNC(=O)Nc1cc(C(F)(F)F)ccc1N1CCOCC1)c1ccncc1 (stereo not shown) [M64, 1-(2-(dimethylamino)-2-(pyridin-4-yl)ethyl)-3-(2-morpholino-5-(trifluoromethyl)phenyl)urea] | – | – |
| – | activates FAK | COc1ccc(C2CCCN2C(=O)Nc2cc(C(F)(F)F)ccc2N2CCOCC2)cc1 (stereo not shown) [ZN40099027] | 10 | 14.8 |

From PMC9827036 (Current Research in Pharmacology and Drug Discovery, 2022)
